# High-throughput results from PubChem.
# Measles CPE – protection of cells from measles virus; hit rate 1.5% among 140,000; Measles virus-infected cells, CPE protection, absorbance; protection (pct of control), % at 4 µM; in the data active means protection mostly above about 24%, no sharp cut-off; inactive means mostly below about 26%
# PTK2B oligo ant – blocks oligomerization of human Pyk2 in cells. hit rate 0.83% among 99,000. AID 1347419. z-score (the deposit names both 25 µM and 10 µM). Q293 cells, Pyk2 FERM NanoBiT luminescence; hits give low values;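 active means Z-score of -3 or lower, scaled per plate to the spread of control and sample wells; inactive means z-score above -3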;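 further: negative z-score means lost luminescence so less FERM oligomerization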
# Target sequence (Q14289 whole entry, looked up): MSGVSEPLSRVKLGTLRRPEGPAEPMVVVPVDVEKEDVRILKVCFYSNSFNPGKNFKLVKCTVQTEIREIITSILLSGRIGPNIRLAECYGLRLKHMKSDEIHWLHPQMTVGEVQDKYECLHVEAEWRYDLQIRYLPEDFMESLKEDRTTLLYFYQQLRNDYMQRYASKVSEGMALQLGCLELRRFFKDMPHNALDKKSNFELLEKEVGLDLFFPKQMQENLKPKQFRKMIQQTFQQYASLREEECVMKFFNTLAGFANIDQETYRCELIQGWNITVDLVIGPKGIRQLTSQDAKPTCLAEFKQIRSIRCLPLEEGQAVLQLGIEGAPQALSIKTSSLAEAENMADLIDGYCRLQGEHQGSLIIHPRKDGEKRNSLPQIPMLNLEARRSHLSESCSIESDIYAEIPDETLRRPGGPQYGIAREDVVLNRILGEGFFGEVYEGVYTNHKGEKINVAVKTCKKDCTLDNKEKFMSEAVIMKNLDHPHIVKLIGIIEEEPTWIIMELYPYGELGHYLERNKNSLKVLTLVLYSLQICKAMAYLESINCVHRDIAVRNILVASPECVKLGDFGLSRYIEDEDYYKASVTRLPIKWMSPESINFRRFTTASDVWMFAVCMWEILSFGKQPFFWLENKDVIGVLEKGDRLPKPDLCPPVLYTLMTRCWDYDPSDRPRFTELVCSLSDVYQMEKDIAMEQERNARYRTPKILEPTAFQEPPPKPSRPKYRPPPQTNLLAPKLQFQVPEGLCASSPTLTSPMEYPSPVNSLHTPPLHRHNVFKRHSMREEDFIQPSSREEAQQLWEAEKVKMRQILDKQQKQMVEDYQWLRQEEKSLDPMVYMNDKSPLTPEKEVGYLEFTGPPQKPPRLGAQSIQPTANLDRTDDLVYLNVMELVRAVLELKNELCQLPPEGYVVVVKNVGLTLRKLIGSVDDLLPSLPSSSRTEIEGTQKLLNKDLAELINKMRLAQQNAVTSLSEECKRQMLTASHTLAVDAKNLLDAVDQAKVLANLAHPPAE
# DAT uptake mod – modulates human dopamine transporter uptake under cocaine; AID 449768; hit rate 1.3% among 110,000; LLC-PK1 hDAT cells, [14C]-dopamine uptake with cocaine IC80; actives deviate in either direction; Q01959; B-score at 10 µM;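 active means Z score or B-score, a plate-position-corrected score, falls beyond the plate's 99.7% confidence bounds, in either direction; inactive means both scores lie inside the 99.7% bounds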;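 further: scored against the spread of the other compound wells on the same plate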
# Cav32 inh – inhibitors of human Cav3.2 T-type calcium channel. Cav3.2-expressing cells, Fluo-4 calcium fluorescence FDSS; hits give low values. O95180. hit rate 4% among 100,000. B-score at 10 µM;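 active means single-dose well whose peak fluorescence ratio is a statistical outlier from its plate by either plate-standardised score or position-corrected B-score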
# Phagocyt inh – blocks phagocytosis by macrophages; inhibition, % at 5 µM; AID 1029; J774A.1 macrophage IgG-bead phagocytosis, imaging; hit rate 0.07% among 110,000;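 active means inhibition above the mean of the plate negative controls plus 5 SD, cut at about 13% in these data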;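 further: phagocytic index as fraction of beads internalized from green versus red external bead signal; plate controls were DMSO negative control for no effect and cytochalasin-D positive control for full effect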
# HIV Rev-RRE inh – HIV Rev-RRE protein-RNA interaction inhibition; hit rate 0.79% among 97,000; P05866; inhibition, % at 8 µM; Rev peptide-RRE RNA binding, FRET;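 active means inhibition above the screen-wide mean plus 3 SD, cut at about 35% in these data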;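 further: 0% = median DMSO wells and 100% = median Neomycin B control wells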
#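 Test system: labelled RRE RNA duplex and labelled Rev peptide. Times: 5 min compound–RNA preincubation, then 15 min with peptide, 25 °C. Doses: single-dose 8 µM. Measured by: FRET, excitation 480 nm, emission 540 nm donor and 671 nm acceptor. Measure: % inhibition of FRET ratio versus controls.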
# * = called active by the depositor; . = no result shown; [ ] = dose if it differs, or a comment. Most compounds without a hit are left out; they make up all but 5.9% or so of the library.
SMILES,Measles CPE,PTK2B oligo ant,DAT uptake mod,Cav32 inh,Phagocyt inh,HIV Rev-RRE inh
CCOC(=O)C1C(c2cc(OC)c(O)c(OC)c2)NC(=S)NC1(O)C(F)(F)F (configuration not stated),36*,.,.,.,-10,.
Cc1ccc(OC2=NS(=O)(=O)c3ccccc32)cc1,28*,0.63,0.6,1.2,-1,4
CC(C(=O)O)n1c(C(F)(F)F)nc2ccccc21 (configuration not stated),6,0.54,-1.3,0.4,.,3
CSc1nnc(CSc2cc(C)nc(N(C)C)n2)o1,4,0.36,.,.,-4,.
N#Cc1nc(Cc2ccccc2)oc1N1CCC(C(N)=O)CC1,18,-0.18,-0.6,-0.81,-1,-2
Cc1ccc(/C=C2\SC(=S)N(c3c(C)n(C)n(-c4ccccc4)c3=O)C2=O)cc1,18,-0.33,2.8,-5*,.,8
COc1ccc(Cl)cc1NC(=S)NCCSc1ccc(C)cc1,3,.,.,.,-6,.
N#CC1=C(N)OC2=C(C(=O)CCC2)C1c1ccccc1 (configuration not stated),34*,0.93,-0.61,-0.92,-1,6
Cc1ccc2occ(/C=N/NC(N)=S)c(=O)c2c1,30*,.,.,.,3,.
CCOc1cc(C(=O)Nc2cnccn2)cc(OCC)c1OCC,2,-0.3,0.27,-0.47,0,1
O=C(CCc1ccc(S(=O)(=O)NC2CCCCC2)cc1)N(Cc1ccccc1)Cc1ccccc1,15,-0.1,0.67,-5.8*,.,8
COc1ccc(NC(=O)CCNS(=O)(=O)c2ccc3c(c2)c(=O)n(C)c(=O)n3C)c(OC)c1,19,.,.,.,-1,.
CCOC(=O)c1c(NC(=O)C2COc3ccccc3O2)sc2c1CC(C)(C)NC2(C)C (configuration not stated),47*,.,.,.,-5,.
FC(F)(F)c1cccc(-c2nnc(-c3ccccc3)c(N3CCOCC3)n2)c1,3,-3.9*,1.8,-3,.,8
CCc1cc2c(-c3ccccc3)cc(=O)oc2c(CN2CCOCC2)c1O,7,-1.2,0.48,-8.7*,0,4
COc1ccccc1C(=O)Nc1ncc2c(n1)CC(c1ccco1)CC2=O (configuration not stated),16,-0.41,-3.8*,-0.16,0,5
CC(C)(C)c1ccc(OCCNC(=S)NC(=O)c2cccnc2)cc1,15,.,.,.,-7,.
O=C(Nc1ccccc1)N1CCN(Cc2ccc3c(c2)OCO3)CC1,9,.,0.6,-5.5*,0,9
O=C(O)c1cccc2c1C(=O)N(Cc1ccncc1)C2,72*,0.17,-0.76,0.0039,0,9
CC1(C)N=C(SCC(=O)Nc2ccc(Cl)cc2)C(c2ccc(Cl)cc2)=N1,10,0.24,-0.44,-0.76,.,18
CC(C)(C)C(=O)c1no[n+]([O-])c1/C(=N/O)C(C)(C)C,13,-0.76,-0.84,-7.9*,.,11
CCN(CC(=O)Nc1ccc2c(c1)OC(F)(F)O2)Cc1nc2ccccc2c(=O)[nH]1,14,-3.9*,0.19,-1.6,-2,18
CCCCCCc1cc2cc(C(=O)Nc3ccc(OC)cc3)c(=O)oc2cc1O,13,.,.,.,-1,.
Cc1ccc(CO/N=C\Cc2snc(Sc3ncc(C(F)(F)F)cc3Cl)c2C#N)cc1,15,-0.31,-0.61,-1.8,-2,60*
CC(=O)c1c(C(C)=O)c(C)n(-c2ccc(C)c(NC(=O)c3ccccc3Cl)c2)c1C,17,-0.22,1.1,1.9,.,9
SMILES,Measles CPE,PTK2B oligo ant,DAT uptake mod,Cav32 inh,Phagocyt inh,HIV Rev-RRE inh
COc1ccc(N2CCN(c3nc4ccccc4nc3NS(=O)(=O)c3ccccc3)CC2)cc1,1,-0.05,0.48,-4.2*,0,8
CC(C)C(=O)Nc1cc(S(=O)(=O)Nc2cccc(Cl)c2)ccc1Cl,26,.,.,.,-12,.
COc1cccc(C2CC(=O)N3CN(c4ccccc4F)CSC3=C2C#N)c1 (configuration not stated),4,.,-0.78,-0.072,.,0
Cc1nn(Cc2cccc(C(=O)NC34CC5CC(CC(C5)C3)C4)c2)c(C)c1Br,10,-1.3,1.8,-6.4*,.,9
O=C1Nc2cc(Cl)ccc2Nc2cscc21,.,.,-0.71,-2.1,.,.
CCCCC(=O)Nc1ccc(C(=O)N2CCN(c3ccccc3OC)CC2)cc1,13,-0.09,.,.,1,4
Cc1ccccc1NC(NC(=O)c1cccs1)C(Cl)(Cl)Cl (configuration not stated),12,0.51,-0.67,-5.9*,-2,3
COc1ccc(NC(=O)c2c(OC)cccc2OC)c(OC)c1,11,-4.4*,-0.45,0.82,-1,9
O=C(Nc1ccccc1-c1nnn(CC(=O)N2CCc3ccccc3C2)n1)C1CCC1,4,-0.1,0.68,-1.1,0,11
CCOc1ccc(Br)cc1C1C(C(=O)OC)=C(N)Oc2cc(N(C)C)ccc21 (configuration not stated),6,-1.3,-0.34,-2.6,0,38*
CCOC(=O)/C(C(=O)Nc1ccc(Br)cc1)=C1/NC(C)(C)Cc2ccccc21,27,.,.,.,-4,.
COc1ccc([N+](=O)[O-])cc1NC(=O)C(C)Sc1nc(C)c(C)c(C)n1 (configuration not stated),8,.,.,.,-2,.
Cn1c(SCC(=O)NCCc2ccccc2)nnc1-c1ccco1,6,-0.05,-0.17,0.11,.,2
O=C(Nc1ccc(F)cc1F)NC1CC(=O)N(Cc2ccccc2)C1 (configuration not stated),7,4.8,-0.26,0.079,.,.
Cn1c(CNC(=O)Nc2ccccc2)nnc1SCc1ccccc1,1,-0.45,0.98,0.65,.,-2
O=C(OCc1nc2ccccc2s1)c1cccs1,25,0.62,-1.6,-5.2*,-1,-1
Cc1cc(Nc2ccccc2)n(C(=O)c2ccc(Cl)cc2)n1,44*,1.3,0.7,-0.28,.,10
CC(Cl)C(=O)Nc1ccccc1C#N (configuration not stated),6,.,.,.,-7,.
COc1cc(NC(=S)NC(=O)c2ccccc2F)ccc1NC(=O)c1ccco1,8,.,.,.,-2,.
CCOC(=O)c1c(C=O)c(C)n(Cc2ccc(C)cc2)c1C,27,-2.7,1.8,-6.1*,-1,13
O=C1Nc2cc(Cl)c(Cl)cc2N(O)N1c1ccccc1,18,-0.46,-1.1,0.093,0,8
Oc1c(C=Nc2cccnc2)sc2ccccc12,4,-0.15,-0.14,-0.39,-4,23
COc1ccc(C2(O)CC3CCC(C2)N3c2nc(C)cc(C)c2C#N)cc1 (configuration not stated),8,-3*,-0.067,0.18,0,14
